We go through 26 compounds from ChEMBL document CHEMBL1133480, “Rational design, synthesis, and biological activity of benzoxazinones as novel factor Xa inhibitors” (J Med Chem, 2000).

The structures appear in SMILES notation.

Assay [1] concerns the target T1, Plasminogen (Homo sapiens, UniProt P00747). In words: Compound was tested for in vitro inhibitory activity against plasmin. The gist of the method:
(§1)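 Enzyme was preincubated 1 h at room temperature with inhibitor across 14 concentrations (1 nM–100 μM final). A405 was read kinetically over 10 min at 37 °C. Percent inhibition came from the linear progress-curve slopes, typically in duplicate.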

The target of assay [2] is T2, Prothrombin (Homo sapiens, UniProt P00734). In words: Inhibition of thrombin. In outline: as §1
The target in assay [3] is T3, Serine protease 1 (Homo sapiens, UniProt P07477). Nature of the assay: In vitro inhibitory activity against trypsin. The gist of the method:
as §1

Assay [4] addresses T4, Coagulation factor X (Homo sapiens, UniProt P00742). In words: In vitro inhibition of coagulation factor Xa. The gist of the method:
as §1

For assay [5], the target named is T1, Plasminogen. Nature of the assay: Compound was tested for in vitro inhibitory activity against plasmin at 100 uM.
Assay [6] addresses T3, Serine protease 1. In words: In vitro inhibitory activity against trypsin at 100 uM.
The target in assay [7] is T2, Prothrombin. Nature of the assay: Inhibition of thrombin at 100 uM.
Assay [8] deals with T1, Plasminogen. Nature of the assay: Inhibition of plasmin at 100 uM.
Assay [9] has as its target T4, Coagulation factor X. Nature of the assay: Compound was tested for in vitro inhibitory activity against Coagulation factor X at 100 uM.
The target of assay [10] is T2, Prothrombin. Nature of the assay: Compound was tested for in vitro inhibitory activity against thrombin at 100 uM.

T3 sequence (P07477 whole entry): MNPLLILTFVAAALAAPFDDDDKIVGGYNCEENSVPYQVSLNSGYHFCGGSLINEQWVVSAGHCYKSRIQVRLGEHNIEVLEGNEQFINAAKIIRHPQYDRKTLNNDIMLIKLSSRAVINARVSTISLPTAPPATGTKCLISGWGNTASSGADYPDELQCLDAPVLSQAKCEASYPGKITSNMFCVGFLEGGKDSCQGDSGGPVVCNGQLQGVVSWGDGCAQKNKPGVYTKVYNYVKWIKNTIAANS
T1 sequence (P00747 97-580 limits assumed): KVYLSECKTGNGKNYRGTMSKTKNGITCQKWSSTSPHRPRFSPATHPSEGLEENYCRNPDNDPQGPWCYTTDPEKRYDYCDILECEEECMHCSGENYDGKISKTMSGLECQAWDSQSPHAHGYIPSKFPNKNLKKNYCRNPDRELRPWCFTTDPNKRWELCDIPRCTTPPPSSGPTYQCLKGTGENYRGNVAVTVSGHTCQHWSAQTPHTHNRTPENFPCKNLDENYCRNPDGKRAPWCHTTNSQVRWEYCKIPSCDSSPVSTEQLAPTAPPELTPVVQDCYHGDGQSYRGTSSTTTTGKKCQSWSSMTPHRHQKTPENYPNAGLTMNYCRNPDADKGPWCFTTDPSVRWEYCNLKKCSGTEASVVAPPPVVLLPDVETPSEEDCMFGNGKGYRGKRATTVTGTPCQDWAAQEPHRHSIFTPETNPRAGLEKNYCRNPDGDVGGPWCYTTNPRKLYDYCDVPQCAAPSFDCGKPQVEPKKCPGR
T1 sequence (P00747 581-810 limits assumed): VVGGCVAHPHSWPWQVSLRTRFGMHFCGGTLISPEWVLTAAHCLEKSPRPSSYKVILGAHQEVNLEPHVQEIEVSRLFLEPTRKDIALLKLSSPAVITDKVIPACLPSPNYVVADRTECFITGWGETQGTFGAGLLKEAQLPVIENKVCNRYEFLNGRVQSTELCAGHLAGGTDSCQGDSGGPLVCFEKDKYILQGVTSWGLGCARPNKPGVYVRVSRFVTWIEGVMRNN
T4 sequence (P00742 41-179 limits assumed): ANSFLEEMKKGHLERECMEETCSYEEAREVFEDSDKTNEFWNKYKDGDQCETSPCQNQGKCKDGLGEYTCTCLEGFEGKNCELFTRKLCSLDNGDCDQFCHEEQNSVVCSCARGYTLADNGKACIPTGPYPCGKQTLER
T4 sequence (P00742 235-488 limits assumed): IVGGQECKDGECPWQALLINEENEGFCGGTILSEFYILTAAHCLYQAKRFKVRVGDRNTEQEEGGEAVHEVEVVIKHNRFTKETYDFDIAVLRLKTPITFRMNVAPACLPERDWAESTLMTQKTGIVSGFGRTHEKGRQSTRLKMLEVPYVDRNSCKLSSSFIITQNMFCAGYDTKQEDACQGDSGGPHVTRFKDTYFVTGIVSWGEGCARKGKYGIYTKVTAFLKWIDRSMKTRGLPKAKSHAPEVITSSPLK

The IC50 is the concentration that gives 50% inhibition. A higher IC50 goes with a need for much substance. For `CC1CCCC(C)N1CCCCCCN1C(=O)C(c2cccc(C(=N)N)c2)Oc2ccccc21` (stereo not given), the IC50 at Plasminogen [1] is 12 µM; on Prothrombin [2], 5.6 µM; against Serine protease 1 [3], 2.1 µM; against Coagulation factor X [4], 0.068 µM.

What is called inhibition is how much of the control response was suppressed. A lower inhibition goes with a weak effect. For `C/N=C(/N)c1cccc(C2Oc3ccccc3N(CCCCCN3C(C)CCCC3C)C2=O)c1` (stereo not given), the inhibition stood at 32% at Plasminogen [5], 32% on Serine protease 1 [6] and 68% against Prothrombin [7].

On Plasminogen [8], `CC1CCCC(C)N1CCCCCN1C(=O)C(c2ccccc2Cl)Oc2ccccc21` (stereo not given) displayed an inhibition of 23%. The IC50 stood at 65 µM against Prothrombin [2], 39 µM against Serine protease 1 [3] and 16 µM against Coagulation factor X [4].

`Cc1ccc(C2Oc3ccccc3N(CCCCCN3C(C)CCCC3C)C2=O)cc1` (stereo not given): the inhibition is 13% at Plasminogen [8], 18% on Serine protease 1 [6] and 33% on Prothrombin [7]. For the same compound, at Coagulation factor X [4], the IC50 came out at 28 µM.

`CC(C)N(CCCCCN1C(=O)C(c2cccc(C(=N)N)c2)Oc2ccccc21)C(C)C` (stereo not given) came in with an inhibition against Plasminogen [5] of 72%. For the same compound, the IC50 worked out at 1.2 µM on Prothrombin [2], 1.2 µM against Serine protease 1 [3] and 0.12 µM at Coagulation factor X [4].

On Plasminogen [8], `CC1CCCC(C)N1CCCCCN1C(=O)C(c2ccc(C(=N)N)cc2)Oc2ccccc21` (stereo not given) showed an inhibition of 80%. The figures for the IC50 against Prothrombin [2], against Serine protease 1 [3] and on Coagulation factor X [4] were 1.7 µM, 13 µM and 7.9 µM, respectively.

The compound `CNC(=N)c1cccc(C2Oc3ccccc3N(CCCCCN3C(C)CCCC3C)C2=O)c1` (stereo not given) showed an IC50 at Coagulation factor X [4] of 2.8 µM. In other words, the single-digit micromolar range.

In the case of `N=C(N)c1cccc(C2Oc3ccccc3N(CCCCCN3CCCCC3)C2=O)c1` (stereo not given), the IC50 on Plasminogen [1] was 21 µM; against Prothrombin [2] it was 3.4 µM; against Serine protease 1 [3] it was 0.99 µM; on Coagulation factor X [4] it was 0.053 µM.

Take `CC1CCCC(C)N1CCCCCN1C(=O)C(c2cccc(C(N)=NN3CCOCC3)c2)Oc2ccccc21` (stereo not given): the IC50 on Coagulation factor X [4] came out at 1.5 µM.

With `N=C(N)c1cccc(C2Oc3ccccc3N(CCCCCN)C2=O)c1` (stereo not given), the values for the inhibition on Plasminogen [5] and against Prothrombin [7] were 64% and 60%, respectively. Further, the IC50 at Serine protease 1 [3] came out at 4.3 µM; on Coagulation factor X [4], 6.3 µM.

As for `CC1CCCC(C)N1CCCCCN1C(=O)C(c2ccccc2)Oc2ccccc21` (stereo not given), the inhibition is 26% on Plasminogen [5], 2.8% against Serine protease 1 [6] and 19% on Prothrombin [7]. Also, at Coagulation factor X [4], the midpoint of inhibition, the IC50, lay at 27 µM.

The compound `N=C(N)c1cccc(C2Oc3ccccc3N(CCCCCN3CCOCC3)C2=O)c1` (stereo not given) returned an inhibition on Plasminogen [5] of 70%. The IC50 on Prothrombin [2] stood at 2.2 µM; on Serine protease 1 [3] it was 1.1 µM; at Coagulation factor X [4] it was 0.24 µM.

With `CC1CCCC(C)N1CCCCCN1C(=O)C(c2cccc(C(=N)S)c2)Oc2ccccc21` (stereo not given), the inhibition against Plasminogen [8] was 29%; against Serine protease 1 [6], 5.2%; at Prothrombin [7] it was 20%.

Turning to `CC1CCCC(C)N1CCCCCN1C(=O)C(c2cccc(C(=N)NO)c2)Oc2ccccc21` (stereo not given), the inhibition on Plasminogen [8] came out at 11%; against Serine protease 1 [6], 21%; against Prothrombin [7] it was 19%. The compound further gave an IC50 at Coagulation factor X [4] of 5.6 µM.

For the compound `CC1CCCC(C)N1CCCCCN1C(=O)C(c2ccc(Cl)c(Cl)c2)Oc2ccccc21` (stereo not given), the results for the inhibition against Plasminogen [8], at Serine protease 1 [6] and on Prothrombin [7] were 25%, 14% and 47%, respectively. Besides, inhibition on Coagulation factor X [4] was half-maximal at 26 µM (IC50).

As to `CC1CCC(C)N1CCCCCN1C(=O)C(c2cccc(C(=N)N)c2)Oc2ccccc21` (stereo not given), the inhibition on Plasminogen [5] was found to be 85%. The IC50 came to 0.91 µM against Prothrombin [2], 0.76 µM at Serine protease 1 [3] and 0.048 µM on Coagulation factor X [4].

For `COc1ccc(C2Oc3ccccc3N(CCCCCN3C(C)CCCC3C)C2=O)cc1` (stereo not given), the inhibition against Plasminogen [8] was determined as 19%; against Serine protease 1 [6] it was 2.3%; on Prothrombin [7], 29%. At Coagulation factor X [4], this compound showed an IC50 of 4.9 µM.

As to `CC1CCCC(C)N1CCCCN1C(=O)C(c2cccc(C(=N)N)c2)Oc2ccccc21` (stereo not given), the IC50 on Plasminogen [1] came to 38 µM; against Prothrombin [2], 1.1 µM; on Serine protease 1 [3], 0.3 µM; against Coagulation factor X [4], 0.012 µM.

Regarding `CC1CCCC(C)N1CCCCCN1C(=O)C(c2ccc(C(=N)S)cc2)Oc2ccccc21` (stereo not given), the inhibition against Plasminogen [8] amounted to 44%; against Serine protease 1 [6] it was 7.8%; on Prothrombin [7], 32%. On Coagulation factor X [4], the IC50 amounted to 34 µM.

As to `CC1CCCC(C)N1CCCCCN1C(=O)C(c2ccc(C(=N)NO)cc2)Oc2ccccc21` (stereo not given), the inhibition amounted to 10% at Plasminogen [8], 8% on Serine protease 1 [6] and 18% against Prothrombin [7]. The compound also yielded an IC50 at Coagulation factor X [4] of 66 µM.

With `COc1cc(C2Oc3ccccc3N(CCCCCN3C(C)CCCC3C)C2=O)cc(OC)c1OC` (stereo not given), the inhibition on Plasminogen [8] is 20%; against Serine protease 1 [6], 12%; against Prothrombin [7], 30%; on Coagulation factor X [9], 30%.

As for `CCCCCCN(CCCCCC)CCCCCN1C(=O)C(c2cccc(C(=N)N)c2)Oc2ccccc21` (stereo not given), the IC50 was 2.2 µM on Plasminogen [1], 1.9 µM at Prothrombin [2], 2.5 µM on Serine protease 1 [3] and 1.6 µM on Coagulation factor X [4].

`CC1CCCC(C)N1CCCCCN1C(=O)C(c2cccc(C(=N)NN3CCOCC3)c2)Oc2ccccc21` (stereo not given): the inhibition against Plasminogen [5] is 0%; on Serine protease 1 [6], 58%; against Prothrombin [7] it was 15%.

As to `CC1CCCC(C)N1CCCCCN1C(=O)C(c2cccc(CN)c2)Oc2ccccc21` (stereo not given), the results for the IC50 at Plasminogen [1], against Serine protease 1 [3] and against Coagulation factor X [4] were 25 µM, 7.8 µM and 0.84 µM, respectively. The compound further returned an inhibition against Prothrombin [10] of 64%.

Take `COc1ccc(C2Oc3ccccc3N(CCCCCN3C(C)CCCC3C)C2=O)cc1OC` (stereo not given): the inhibition against Plasminogen [8] came out at 0%; on Serine protease 1 [6], 0%; at Prothrombin [7], 0%; against Coagulation factor X [9] it was 31%.

As for `CC1CCCC(C)N1CCCCCN1C(=O)C(c2ccc(Cl)cc2)Oc2ccccc21` (stereo not given), the inhibition on Plasminogen [8] worked out at 30%; against Serine protease 1 [6], 46%; against Prothrombin [7], 38%. At Coagulation factor X [4], this compound had an IC50 of 23 µM.
